Source: ChEMBL document CHEMBL2412970, “Synthesis and anticancer activity of 2,4-disubstituted furo[3,2-b]indole derivatives” (Eur J Med Chem, 2013)
pIC50: −log10 of the molar value.

How the values were obtained:
A498 [1] = assay: Cytotoxicity against human A498 cells after 48 hrs by MTT assay; format: functional, cell-based; conditions: A498, 48 h
Detroit 551 = assay: Cytotoxicity against human Detroit 551 cells after 48 hrs by MTT assay; format: cell-based; conditions: Detroit 551, 48 h
[2] = Cytotoxicity against human Hep3B cells after 48 hrs by MTT assay; format: functional, cell-based, Hep 3B2
[3] = Cytotoxicity against human H460 cells after 48 hrs by MTT assay; format: functional, cell-based; conditions: NCI-H460, 48 h
Procedure, shortened: (§1)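 Cells were treated with a range of concentrations for 48 h. Viability was read by MTT: formazan was dissolved in DMSO and absorbance read at 570 nm. Untreated or 0.1% DMSO cells served as control. Data are mean from three independent experiments. HL-60, H460 and COLO 205 were kept in RPMI-1640 with 10% FBS and penicillin/streptomycin.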

COLO 205 = assay: Cytotoxicity against human COLO205 cells after 48 hrs by MTT assay; format: functional, cell-based; conditions: COLO 205, 48 h; procedure, shortened: as §1
HL-60 = assay: Cytotoxicity against human HL60 cells after 48 hrs by MTT assay; format: functional, cell-based; conditions: HL-60, 48 h; procedure, shortened: as §1
A498 [4] = assay: Ratio of YC-1 IC50 to compound IC50 for human A498 cells after 48 hrs by MTT assay; format: functional

Structure (SMILES) | pIC50 (A498 [1]) | pIC50 (Detroit 551) | pIC50 [2] | pIC50 [3] | pIC50 (COLO 205) | pIC50 (HL-60) | Ratio IC50 (A498 [4])
OCc1cc2c(o1)c1ccccc1n2Cc1ccc(F)cc1 | 6.16 | < 4.30 | 4.35 | 4.44 | 4.44 | < 4.30 | –
Cn1c2ccccc2c2oc(C(=O)O)cc21 | < 4.30 | < 4.30 | < 4.30 | < 4.30 | < 4.30 | < 4.30 | –
COC(=O)c1cc2c(o1)c1ccccc1n2Cc1cccc(F)c1 | < 4.30 | < 4.30 | < 4.30 | < 4.30 | < 4.30 | < 4.30 | –
COC(=O)c1cc2c(o1)c1ccccc1n2Cc1ccc(C(=O)OC)s1 | < 4.30 | < 4.30 | < 4.30 | < 4.30 | < 4.30 | < 4.30 | –
COC(=O)c1cc2[nH]c3ccccc3c2o1 | < 4.30 | < 4.30 | < 4.30 | < 4.30 | < 4.30 | < 4.30 | –
COC(=O)c1ccc(Cn2c3ccccc3c3oc(C(=O)OC)cc32)cc1 | < 4.30 | < 4.30 | < 4.30 | < 4.30 | < 4.30 | < 4.30 | –
OCc1cc2c(o1)c1ccccc1n2Cc1cccc(Cl)c1 | 5.96 | < 4.30 | 4.53 | 4.30 | 4.58 | 4.83 | –
OCc1cc2c(o1)c1ccccc1n2Cc1ccccc1F | 6.37 | < 4.30 | 4.30 | < 4.30 | 4.39 | < 4.30 | –
COC(=O)c1cc2c(o1)c1ccccc1n2Cc1ccc(Cl)cc1 | < 4.30 | < 4.30 | < 4.30 | < 4.30 | < 4.30 | < 4.30 | –
COC(=O)c1cc2c(o1)c1ccccc1n2C | < 4.30 | < 4.30 | < 4.30 | 4.30 | < 4.30 | < 4.30 | –
COC(=O)c1cc2c(o1)c1ccccc1n2Cc1ccccc1 | < 4.30 | < 4.30 | < 4.30 | < 4.30 | < 4.30 | < 4.30 | –
COc1ccc(Cn2c3ccccc3c3oc(CO)cc32)cc1 | 6.44 | < 4.30 | 4.34 | 4.37 | 4.53 | 4.26 | –
COC(=O)c1cc2c(o1)c1ccccc1n2Cc1ccc(OC)cc1 | < 4.30 | < 4.30 | 4.23 | < 4.30 | < 4.30 | < 4.30 | –
OCc1cc2c(o1)c1ccccc1n2Cc1ccccc1 | 6.62 | < 4.30 | 4.30 | < 4.30 | 4.51 | < 4.30 | 1.5
COC(=O)c1cc2c(o1)c1ccccc1n2Cc1ccccc1Cl | < 4.30 | < 4.30 | < 4.30 | < 4.30 | < 4.60 | < 4.30 | –
COC(=O)c1cc2c(o1)c1ccccc1n2Cc1cccc(Cl)c1 | < 4.30 | < 4.30 | < 4.30 | < 4.30 | < 4.30 | < 4.30 | –
COC(=O)c1ccc(Cn2c3ccccc3c3oc(C(=O)OC)cc32)o1 | < 4.30 | < 4.30 | < 4.30 | < 4.30 | < 4.30 | 4.30 | –
OCc1cc2c(o1)c1ccccc1n2Cc1cccc(F)c1 | 6.23 | < 4.30 | 4.36 | 4.30 | < 4.30 | 4.60 | –
CCn1c2ccccc2c2oc(C(=O)O)cc21 | < 4.30 | < 4.30 | < 4.30 | < 4.30 | < 4.30 | < 4.30 | –
COc1ccccc1Cn1c2ccccc2c2oc(CO)cc21 | 5.37 | 4.22 | 4.61 | 4.51 | 4.55 | 4.88 | –
COC(=O)c1cc2c(o1)c1ccccc1n2Cc1ccc(F)cc1 | < 4.30 | < 4.30 | < 4.30 | < 4.30 | < 4.30 | < 4.30 | –

Structure (SMILES) | pIC50 (A498 [1]) | pIC50 (Detroit 551) | pIC50 [2] | pIC50 [3] | pIC50 (COLO 205) | pIC50 (HL-60) | Ratio IC50 (A498 [4])
OCc1cc2c(o1)c1ccccc1n2Cc1ccc2c(c1)OCO2 | 6.57 | < 4.30 | < 4.30 | < 4.30 | < 4.30 | < 4.30 | –
COc1cccc(Cn2c3ccccc3c3oc(CO)cc32)c1 | 6.48 | < 4.30 | 4.50 | 4.28 | 4.50 | 4.45 | –
OCc1cc2c(o1)c1ccccc1n2Cc1ccc(Cl)cc1 | 6.10 | 4.35 | 4.44 | 4.50 | 5.09 | 4.41 | –
OCc1cc2c(o1)c1ccccc1n2Cc1ccc(CO)s1 | 6.16 | < 4.30 | < 4.30 | < 4.30 | < 4.30 | < 4.30 | –
COC(=O)c1cc2c(o1)c1ccccc1n2Cc1cccc(OC)c1 | < 4.30 | < 4.30 | < 4.30 | < 4.30 | < 4.30 | < 4.30 | –
OCc1cc2c(o1)c1ccccc1n2Cc1ccc(CO)[se]1 | 6.64 | < 4.30 | < 4.30 | < 4.30 | < 4.30 | < 4.30 | 1.5
OCc1cc2[nH]c3ccccc3c2o1 | 4.66 | < 4.30 | < 4.30 | < 4.30 | < 4.30 | < 4.30 | –
OCc1ccc(Cn2c3ccccc3c3oc(CO)cc32)cc1 | 6.33 | < 4.30 | < 4.30 | < 4.30 | < 4.30 | < 4.30 | –
OCc1ccc(-c2nn(Cc3ccccc3)c3ccccc23)o1 | 6.43 | – | – | – | – | – | –
OCc1cc2c(o1)c1ccccc1n2Cc1ccccc1Cl | 5.26 | < 4.30 | 4.37 | 4.52 | 4.57 | 4.77 | –
COC(=O)c1cccc(Cn2c3ccccc3c3oc(C(=O)OC)cc32)c1 | < 4.30 | < 4.30 | 4.30 | < 4.30 | < 4.30 | 4.78 | –
COC(=O)c1cc2c(o1)c1ccccc1n2Cc1ccc(C(=O)OC)[se]1 | < 4.30 | < 4.60 | < 4.60 | < 4.60 | < 4.30 | < 4.60 | –
O=C(O)c1cc2c(o1)c1ccccc1n2Cc1ccccc1 | < 4.30 | < 4.30 | < 4.30 | < 4.30 | < 4.30 | < 4.30 | –
COC(=O)c1cc2c(o1)c1ccccc1n2Cc1ccccc1OC | < 4.30 | < 4.30 | 4.30 | < 4.30 | 4.48 | 4.60 | –
COC(=O)c1cc2c(o1)c1ccccc1n2Cc1ccc2c(c1)OCO2 | < 4.30 | < 4.30 | < 4.30 | < 4.30 | < 4.30 | < 4.30 | –
CCn1c2ccccc2c2oc(CO)cc21 | 5.43 | < 4.30 | < 4.30 | 4.30 | < 4.30 | < 4.30 | –
O=C(O)c1cc2[nH]c3ccccc3c2o1 | < 4.30 | < 4.30 | < 4.30 | < 4.30 | < 4.30 | < 4.30 | –
COC(=O)c1cc2c(o1)c1ccccc1n2Cc1ccccc1F | < 4.30 | < 4.30 | < 4.30 | < 4.30 | < 4.30 | < 4.30 | –
OCc1cccc(Cn2c3ccccc3c3oc(CO)cc32)c1 | 6.43 | < 4.30 | 4.30 | < 4.30 | < 4.30 | < 4.30 | –
Cn1c2ccccc2c2oc(CO)cc21 | 5.34 | < 4.30 | < 4.30 | 4.30 | < 4.30 | < 4.30 | –
CCn1c2ccccc2c2oc(C(=O)OC)cc21 | < 4.30 | < 4.30 | < 4.30 | < 4.30 | < 4.30 | < 4.30 | –
